Data set [1] has as its target Mitogen-activated protein kinase 8 (Homo sapiens, UniProt P45983). Kind of data set: Inhibition of JNK1 (unknown origin).
Data set [2] has as its target Serine/threonine-protein kinase 16 (Homo sapiens) (UniProt O75716). Put plainly: Inhibition of STK16 (unknown origin) at 0.1 uM. The gist of the method:
(§1)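 Kinase selectivity panel of 298 kinases, test compound at 0.1 μM, percent inhibition reported.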

Data set [3] deals with Proto-oncogene tyrosine-protein kinase Src (Homo sapiens) (UniProt P12931). Put plainly: Inhibition of Src_N1 (unknown origin) at 0.1 uM. The gist of the method:
as §1

Data set [4] deals with Mitogen-activated protein kinase kinase kinase 10 (Homo sapiens, UniProt Q02779). Put plainly: Inhibition of MLK2 (unknown origin).
The nature of data set [5]: Plasma clearance in cynomolgus monkey at 1 mg/kg, iv and 5 mg/kg, po. Type of data set: ADME, organism-based, Macaca fascicularis. The gist of the method:
(§2)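 Single-compound PK. Intravenous dose 1 mg/kg given as a 60% PEG solution. Oral dose 5 mg/kg given as an aqueous suspension in 1% methylcellulose. Plasma clearance, steady-state volume of distribution, half-life and oral bioavailability were determined from these doses.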

A short description of data set [6]: Plasma clearance in rat at 1 mg/kg, iv and 5 mg/kg, po. Type of data set: ADME, organism-based. The gist of the method:
as §2

The nature of data set [7]: Volume of distribution at steady state in cynomolgus monkey at 1 mg/kg, iv and 5 mg/kg, po. Type of data set: ADME, organism-based, Macaca fascicularis. Conditions: in vivo, read-out: Vdss. In outline:
as §2

Data set [8] deals with Tyrosine-protein kinase Lck (Homo sapiens) (UniProt P06239). Put plainly: Inhibition of LCK (unknown origin) at 0.1 uM. The gist of the method:
as §1

A short description of data set [9]: Volume of distribution at steady state in mouse at 1 mg/kg, iv and 5 mg/kg, po. In kind it is ADME, organism-based. Conditions: in vivo, read-out: Vdss. In outline:
as §2

Data set [10] concerns the target T1, Ephrin type-A receptor 1 (Homo sapiens) (UniProt P21709).
T1 sequence (whole entry): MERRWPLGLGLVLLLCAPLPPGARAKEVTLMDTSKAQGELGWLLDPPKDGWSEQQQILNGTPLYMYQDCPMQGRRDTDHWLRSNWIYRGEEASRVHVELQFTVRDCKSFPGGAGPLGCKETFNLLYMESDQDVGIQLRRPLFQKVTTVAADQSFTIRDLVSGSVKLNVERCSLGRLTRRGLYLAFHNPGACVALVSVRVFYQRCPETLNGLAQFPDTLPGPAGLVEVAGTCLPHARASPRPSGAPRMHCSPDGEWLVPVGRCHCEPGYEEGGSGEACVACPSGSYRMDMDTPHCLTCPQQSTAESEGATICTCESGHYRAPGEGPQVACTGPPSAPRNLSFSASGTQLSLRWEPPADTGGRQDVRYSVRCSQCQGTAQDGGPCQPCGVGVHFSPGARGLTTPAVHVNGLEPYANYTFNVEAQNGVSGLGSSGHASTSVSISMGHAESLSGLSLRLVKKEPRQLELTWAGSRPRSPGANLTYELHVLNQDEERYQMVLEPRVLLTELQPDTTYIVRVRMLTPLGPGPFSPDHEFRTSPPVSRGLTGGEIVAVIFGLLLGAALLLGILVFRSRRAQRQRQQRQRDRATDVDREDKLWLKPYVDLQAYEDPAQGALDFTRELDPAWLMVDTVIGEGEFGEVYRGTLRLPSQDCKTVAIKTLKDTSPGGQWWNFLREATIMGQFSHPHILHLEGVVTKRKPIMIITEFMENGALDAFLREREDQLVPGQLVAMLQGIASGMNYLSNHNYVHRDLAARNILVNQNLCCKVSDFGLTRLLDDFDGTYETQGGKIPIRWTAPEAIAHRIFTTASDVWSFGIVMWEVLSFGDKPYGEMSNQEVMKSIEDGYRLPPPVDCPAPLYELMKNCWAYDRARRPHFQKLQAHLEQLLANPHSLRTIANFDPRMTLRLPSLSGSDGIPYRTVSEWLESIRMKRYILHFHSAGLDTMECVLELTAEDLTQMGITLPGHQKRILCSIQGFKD
Kind of data set: Inhibition of EphA1 (unknown origin) at 0.1 uM. The gist of the method:
as §1

Data set [11] deals with Mus musculus. Kind of data set: Neuroprotective activity against C57Bl/6 mouse Parkinson's disease model assessed as reduction of MPTP-induced increase in phosphorylated c-Jun level in substantia nigra at 37.5 to 75 mg/kg, po administered 30 mins prior to MPTP challenge followed by 2nd dosing after 12 and 24 hrs measured 1 hr post last dose by ELISA relative to vehicle-treated control. Type of data set: functional, organism-based.

Data set [12] can be described thus: Plasma clearance in mouse at 1 mg/kg, iv and 5 mg/kg, po. Type of data set: ADME, organism-based. In outline:
as §2

Data set [13] is described as follows: Volume of distribution at steady state in dog at 1 mg/kg, iv and 5 mg/kg, po. Type of data set: ADME, organism-based, Canis lupus familiaris. The following applies: in vivo, read-out: Vdss. In outline:
as §2

For data set [14], the target named is Mitogen-activated protein kinase 10 (Homo sapiens, UniProt P53779). Put plainly: Inhibition of JNK3 (unknown origin).
Data set [15] in a line: Oral bioavailability in rat at 5 mg/kg. In kind it is ADME, organism-based. The following applies: in vivo. The gist of the method:
as §2

The target of data set [16] is Proto-oncogene tyrosine-protein kinase Src (Homo sapiens) (UniProt P12931). Kind of data set: Inhibition of Src (unknown origin) at 0.1 uM. The gist of the method:
as §1

The nature of data set [17]: Plasma clearance in dog at 1 mg/kg, iv and 5 mg/kg, po. In kind it is ADME, organism-based, Canis lupus familiaris. The gist of the method:
as §2

For orientation: IC50 means the concentration that gives 50% inhibition. As a reminder, the inhibition is how much of the control response was suppressed. The term bioavailability denotes dose-corrected exposure relative to a reference, in per cent.

Molecules are shown by their SMILES. Active and inactive are the calls of the source. The rule behind the calls is not given here. Some results are limits rather than exact numbers.

Proto-oncogene tyrosine-protein kinase Src (Homo sapiens), sequence (P12931 2-536 limits assumed): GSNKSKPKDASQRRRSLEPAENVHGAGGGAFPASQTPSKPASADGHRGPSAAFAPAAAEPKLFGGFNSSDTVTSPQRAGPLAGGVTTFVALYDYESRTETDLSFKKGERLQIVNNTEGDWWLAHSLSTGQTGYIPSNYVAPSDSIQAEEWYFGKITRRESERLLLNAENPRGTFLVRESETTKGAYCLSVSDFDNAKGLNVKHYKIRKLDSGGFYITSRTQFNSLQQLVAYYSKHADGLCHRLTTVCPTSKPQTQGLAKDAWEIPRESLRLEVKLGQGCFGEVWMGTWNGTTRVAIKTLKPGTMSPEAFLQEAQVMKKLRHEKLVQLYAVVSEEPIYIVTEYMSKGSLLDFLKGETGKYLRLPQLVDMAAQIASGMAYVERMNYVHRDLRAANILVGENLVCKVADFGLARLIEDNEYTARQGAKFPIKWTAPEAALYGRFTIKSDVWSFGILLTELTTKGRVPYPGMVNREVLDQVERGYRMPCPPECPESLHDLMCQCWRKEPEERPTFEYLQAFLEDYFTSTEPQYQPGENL
Mitogen-activated protein kinase 8, sequence (P45983 whole entry): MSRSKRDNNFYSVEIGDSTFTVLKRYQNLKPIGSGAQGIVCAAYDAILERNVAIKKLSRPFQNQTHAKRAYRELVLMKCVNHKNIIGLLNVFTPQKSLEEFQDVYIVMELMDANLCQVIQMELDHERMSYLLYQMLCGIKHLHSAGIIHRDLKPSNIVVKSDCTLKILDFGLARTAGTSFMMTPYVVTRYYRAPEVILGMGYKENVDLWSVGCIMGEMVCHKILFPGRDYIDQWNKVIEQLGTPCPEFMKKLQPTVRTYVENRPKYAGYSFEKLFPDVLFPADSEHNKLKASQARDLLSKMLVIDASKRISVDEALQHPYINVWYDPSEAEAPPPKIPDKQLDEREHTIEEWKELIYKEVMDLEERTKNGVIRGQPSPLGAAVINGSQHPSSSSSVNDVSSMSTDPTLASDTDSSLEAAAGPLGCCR
Tyrosine-protein kinase Lck (Homo sapiens), sequence (P06239 2-509 limits assumed): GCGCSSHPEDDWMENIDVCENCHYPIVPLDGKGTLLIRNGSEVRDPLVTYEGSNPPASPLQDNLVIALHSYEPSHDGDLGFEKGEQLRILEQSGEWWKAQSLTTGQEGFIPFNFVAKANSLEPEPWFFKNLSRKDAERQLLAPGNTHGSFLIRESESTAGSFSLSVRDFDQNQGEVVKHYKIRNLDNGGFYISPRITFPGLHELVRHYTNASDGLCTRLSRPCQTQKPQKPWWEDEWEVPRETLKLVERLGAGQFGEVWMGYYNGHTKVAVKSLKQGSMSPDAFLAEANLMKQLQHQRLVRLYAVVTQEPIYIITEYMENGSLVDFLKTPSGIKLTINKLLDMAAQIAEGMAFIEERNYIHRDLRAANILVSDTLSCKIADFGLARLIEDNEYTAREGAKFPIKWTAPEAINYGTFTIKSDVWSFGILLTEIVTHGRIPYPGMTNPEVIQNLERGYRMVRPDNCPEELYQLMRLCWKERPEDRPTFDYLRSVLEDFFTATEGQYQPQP
Mitogen-activated protein kinase 10, sequence (P53779 whole entry): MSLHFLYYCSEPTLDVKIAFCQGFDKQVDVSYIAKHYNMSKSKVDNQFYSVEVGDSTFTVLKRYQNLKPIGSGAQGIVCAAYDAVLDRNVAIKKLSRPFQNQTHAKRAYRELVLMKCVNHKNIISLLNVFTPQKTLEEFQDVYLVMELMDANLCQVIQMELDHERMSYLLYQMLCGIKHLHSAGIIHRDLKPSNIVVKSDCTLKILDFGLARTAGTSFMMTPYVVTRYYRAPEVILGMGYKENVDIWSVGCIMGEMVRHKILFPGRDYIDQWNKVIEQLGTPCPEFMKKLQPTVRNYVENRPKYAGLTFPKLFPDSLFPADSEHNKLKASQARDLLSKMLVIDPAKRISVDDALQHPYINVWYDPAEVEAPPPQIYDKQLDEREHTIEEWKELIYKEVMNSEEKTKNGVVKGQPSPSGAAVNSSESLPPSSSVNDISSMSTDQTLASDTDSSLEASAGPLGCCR
Mitogen-activated protein kinase kinase kinase 10, sequence (Q02779 whole entry): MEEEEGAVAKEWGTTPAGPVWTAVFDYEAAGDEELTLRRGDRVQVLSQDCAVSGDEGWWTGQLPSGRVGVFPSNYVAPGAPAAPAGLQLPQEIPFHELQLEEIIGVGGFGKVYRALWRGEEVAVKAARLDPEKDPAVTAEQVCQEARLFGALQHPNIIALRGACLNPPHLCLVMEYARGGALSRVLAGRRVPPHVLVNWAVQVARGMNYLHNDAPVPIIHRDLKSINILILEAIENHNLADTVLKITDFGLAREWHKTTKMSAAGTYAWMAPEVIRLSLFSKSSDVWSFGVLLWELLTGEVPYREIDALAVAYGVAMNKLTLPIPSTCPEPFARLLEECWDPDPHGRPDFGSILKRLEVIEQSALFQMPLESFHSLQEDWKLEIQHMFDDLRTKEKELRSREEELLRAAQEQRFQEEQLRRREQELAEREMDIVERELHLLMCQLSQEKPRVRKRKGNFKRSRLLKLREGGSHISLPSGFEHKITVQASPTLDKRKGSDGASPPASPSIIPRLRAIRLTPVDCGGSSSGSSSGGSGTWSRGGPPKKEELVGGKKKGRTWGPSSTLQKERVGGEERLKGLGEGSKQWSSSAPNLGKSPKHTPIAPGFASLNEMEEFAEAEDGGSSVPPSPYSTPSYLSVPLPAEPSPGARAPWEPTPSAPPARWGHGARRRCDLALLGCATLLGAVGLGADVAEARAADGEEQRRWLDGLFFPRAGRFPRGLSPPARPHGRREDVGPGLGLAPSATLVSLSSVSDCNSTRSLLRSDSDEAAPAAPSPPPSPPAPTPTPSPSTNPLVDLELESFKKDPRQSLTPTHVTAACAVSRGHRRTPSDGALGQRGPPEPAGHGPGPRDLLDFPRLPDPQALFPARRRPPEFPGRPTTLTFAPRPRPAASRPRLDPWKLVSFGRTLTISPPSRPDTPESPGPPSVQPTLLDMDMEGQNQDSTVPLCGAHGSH
Serine/threonine-protein kinase 16 (Homo sapiens), sequence (O75716 whole entry): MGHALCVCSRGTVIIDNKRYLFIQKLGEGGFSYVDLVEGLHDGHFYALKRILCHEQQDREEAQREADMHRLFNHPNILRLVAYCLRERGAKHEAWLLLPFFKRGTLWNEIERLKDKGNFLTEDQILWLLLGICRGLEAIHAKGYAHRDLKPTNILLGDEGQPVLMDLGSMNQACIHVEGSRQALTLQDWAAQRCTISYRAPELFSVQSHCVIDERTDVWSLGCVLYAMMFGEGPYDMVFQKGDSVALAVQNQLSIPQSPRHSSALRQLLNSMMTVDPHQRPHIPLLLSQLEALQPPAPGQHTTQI

For `N#Cc1ccnc(Nc2cc(C3CCN(C4COC4)CC3)cc(N3CCC(F)(F)C3)n2)c1`, the concentration for half-maximal inhibition (IC50) in data set [1] is 129 nM; in data set [4] it was 767 nM; in data set [14] it was 364 nM. Also, the inhibition in data set [2], in data set [3], in [8], in [10] and in data set [16] was more than 80% throughout. Besides, the clearance is 16 mL/min/kg in data set [5], 30 mL/min/kg in data set [6], 56 mL/min/kg in [12] and 41 mL/min/kg in data set [17]. Further, the Vd in data set [7] was found to be 3.1 L/kg; in [9] it was 2.5 L/kg; in [13], 6.5 L/kg. The outcome in data set [11] was Active. Also, in [15], the bioavailability turned out to be 63%.

Values taken from ChEMBL document CHEMBL3393025, “Discovery of dual leucine zipper kinase (DLK, MAP3K12) inhibitors with activity in neurodegeneration models” (J Med Chem, 2015).
